The results in this text go back to ChEMBL document CHEMBL1153940, “Anthranilic acid based CCK1 receptor antagonists: blocking the receptor with the same 'words' of the endogenous ligand” (Bioorg Med Chem, 2009).

Experiment [1] addresses T1, Cholecystokinin receptor type A (Rattus norvegicus, UniProt P30551).
T1 sequence (P30551 whole entry): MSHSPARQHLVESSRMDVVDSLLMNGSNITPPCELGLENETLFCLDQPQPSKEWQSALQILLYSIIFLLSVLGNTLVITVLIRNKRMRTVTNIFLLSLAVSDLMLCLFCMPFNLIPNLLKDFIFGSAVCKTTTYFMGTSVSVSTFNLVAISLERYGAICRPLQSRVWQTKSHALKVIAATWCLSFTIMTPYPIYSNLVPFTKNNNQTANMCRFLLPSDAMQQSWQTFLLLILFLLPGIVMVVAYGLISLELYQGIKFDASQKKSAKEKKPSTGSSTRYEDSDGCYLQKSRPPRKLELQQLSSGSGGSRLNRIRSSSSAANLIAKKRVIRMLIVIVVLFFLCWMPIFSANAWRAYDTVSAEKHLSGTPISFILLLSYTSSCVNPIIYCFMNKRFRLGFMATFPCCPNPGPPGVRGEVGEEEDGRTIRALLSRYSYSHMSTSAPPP
In words: Displacement of [125I]BH-CCK8 from CCK1 receptor in Sprague-Dawley rat pancreatic acinar cells. In outline: (§1)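 Pancreatic acini were obtained by enzymatic digestion from male Sprague Dawley rats fasted 18–24 h with water allowed. Cells were incubated with 25 pM (final) [125I]BH-CCK-8 and competitors at 37 °C for 30 min with shaking. The reaction was stopped with ice-cold Hepes-Ringer (1% BSA, soybean trypsin inhibitor, pH 7.4), then centrifuged 5 min at 12,500g, and pellet radioactivity was measured.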
For orientation: Loss of bound radioactivity is the signal in a displacement assay; it reports binding, not function.

The target in experiment [2] is Gastrin/cholecystokinin type B receptor (Cavia porcellus, UniProt H0VZC5). In words: Displacement of [125I]BH-CCK8 from CCK2 receptor in Hartley guinea pig cerebral cortex.
Experiment [3] concerns Gastrin/cholecystokinin type B receptor (Cavia porcellus). Nature of the experiment: Displacement of [125I]BH-CCK8 from CCK2 receptor in Hartley guinea pig cerebral cortex at 30 uM.
For experiment [4], the target named is T2, Cholecystokinin receptor type A (Cavia porcellus) (UniProt Q63931).
T2 sequence (whole entry): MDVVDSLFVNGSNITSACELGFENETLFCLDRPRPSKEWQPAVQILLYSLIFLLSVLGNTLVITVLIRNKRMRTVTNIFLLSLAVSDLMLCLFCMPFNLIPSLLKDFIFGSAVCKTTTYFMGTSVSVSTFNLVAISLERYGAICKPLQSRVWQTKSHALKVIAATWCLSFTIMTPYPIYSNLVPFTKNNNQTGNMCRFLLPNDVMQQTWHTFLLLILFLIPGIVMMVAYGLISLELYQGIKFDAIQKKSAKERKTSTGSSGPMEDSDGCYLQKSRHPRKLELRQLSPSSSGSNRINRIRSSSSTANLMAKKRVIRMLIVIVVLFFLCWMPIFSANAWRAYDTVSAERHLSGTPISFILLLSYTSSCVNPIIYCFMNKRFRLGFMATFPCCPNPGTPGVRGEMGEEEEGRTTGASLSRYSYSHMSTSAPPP
In words: Antagonist activity against CCK1 receptor in Hartley guinea pig gallbladder assessed as inhibition of CCK-8- stimulated contraction at 1 uM. Format: functional. An outline of the steps: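 Circular smooth-muscle strips (about 3 × 15 mm) hung in organ baths of Krebs–Henseleit at 32 °C, gassed 95% O2–5% CO2, and equilibrated 60 min with washes every 15 min. Antagonist or vehicle was applied 5 min before a submaximal (70–80%) CCK-8 concentration. Isometric contraction was recorded and activity expressed as percent inhibition of agonist contraction.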

The test system of experiment [5] is Gastrin/cholecystokinin type B receptor (Cavia porcellus). Nature of the experiment: Displacement of [125I]BH-CCK8 from CCK2 receptor in Hartley guinea pig cerebral cortex at 10 uM.
In experiment [6] the target is T3, Cholecystokinin receptor type A (Rattus norvegicus) (UniProt P30551).
T3 sequence (whole entry): T1 sequence (P30551 whole entry)
In words: Displacement of [125I]BH-CCK8 from CCK1 receptor in Sprague-Dawley rat pancreatic acinar cells at 3 uM. In outline:
as §1

Experiment [7] concerns the target T3, Cholecystokinin receptor type A (Rattus norvegicus). In words: Displacement of [125I]BH-CCK8 from CCK1 receptor in Sprague-Dawley rat pancreatic acinar cells at 10 uM. In outline:
as §1

Experiment [8] has as its system Gastrin/cholecystokinin type B receptor (Cavia porcellus). Nature of the experiment: Displacement of [125I]BH-CCK8 from CCK2 receptor in Hartley guinea pig cerebral cortex at 1 uM.

pIC50: −log10 of the molar value. A value given as a limit tells only on which side of the number the result lay.

Gastrin/cholecystokinin type B receptor, sequence (H0VZC5 1-426): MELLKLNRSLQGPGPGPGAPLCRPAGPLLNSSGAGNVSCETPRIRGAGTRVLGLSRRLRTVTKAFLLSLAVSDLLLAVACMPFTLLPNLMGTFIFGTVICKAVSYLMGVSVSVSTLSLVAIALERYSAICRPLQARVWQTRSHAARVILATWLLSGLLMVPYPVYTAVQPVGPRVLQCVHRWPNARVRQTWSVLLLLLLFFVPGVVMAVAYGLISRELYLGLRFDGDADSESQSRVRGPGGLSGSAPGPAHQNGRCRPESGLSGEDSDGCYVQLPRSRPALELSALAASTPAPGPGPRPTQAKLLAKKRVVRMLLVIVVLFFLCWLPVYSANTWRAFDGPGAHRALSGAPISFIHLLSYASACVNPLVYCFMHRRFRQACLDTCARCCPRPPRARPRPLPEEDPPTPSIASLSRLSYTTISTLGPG

Regarding `O=C(Nc1ccccc1C(=O)NC(Cc1ccccc1)C(=O)O)c1cc2ccccc2[nH]1` (stereo unspecified), the values for the pIC50 in experiment [1] and in experiment [2] were 6.71 and 4.79, respectively.

On to `CC(C)C[C@@H](NC(=O)c1ccccc1NC(=O)c1cc2ccccc2[nH]1)C(=O)O`, for which the pIC50 (in general, −log10 of the IC50, conventionally taken in molar units) in experiment [1] is 7.34; in experiment [2], 4.83.

In experiment [1], `CSCC[C@H](NC(=O)c1ccccc1NC(=O)c1cc2ccccc2[nH]1)C(=O)O` gave a negative logarithm of the IC50 (pIC50) of 5.56. Besides, in experiment [3], the Activity is 31%.

Turning to `CSCC[C@@H](NC(=O)c1ccccc1NC(=O)c1cc2ccccc2[nH]1)C(=O)O`, the pIC50 is 7.57 in experiment [1] and 4.94 in experiment [2].

Turning to `CSCCC(NC(=O)c1ccccc1NC(=O)c1cc2ccccc2[nH]1)C(=O)O` (stereo unspecified), in experiment [1], the negative logarithm of the IC50 (pIC50) was 7.28. In addition, the inhibition (in general, how much of the control response was suppressed) in experiment [4] was 100%. In experiment [5], this compound displayed an Activity of less than 20%.

On to `O=C(O)CNC(=O)c1ccccc1NC(=O)c1cc2ccccc2[nH]1`, for which the negative logarithm of the IC50 (pIC50) in experiment [1] is 5.26.

For the compound `CCCCCN(CCCCC)C(=O)C(Cc1ccccc1)NC(=O)c1ccccc1NC(=O)c1cc2ccccc2[nH]1` (stereo unspecified), the Activity in experiment [6] and in experiment [3] was less than 20% each time.

As to `O=C(Nc1ccccc1C(=O)NCCc1c[nH]c2ccccc12)c1cc2ccccc2[nH]1`, the Activity in experiment [6] and in experiment [5] was less than 20% in each case.

Take `O=C(Nc1ccccc1C(=O)NCCc1ccccc1)c1cc2ccccc2[nH]1`: the Activity in experiment [6] and in experiment [5] was less than 20% in each case.

Take `O=C(O)CCCNC(=O)c1ccccc1NC(=O)c1cc2ccccc2[nH]1`: the Activity in experiment [6] and in experiment [3] was less than 20% in each case.

Take `O=C(O)CCNC(=O)c1ccccc1NC(=O)c1cc2ccccc2[nH]1`: the Activity in experiment [6] and in experiment [3] was less than 20% in each case.

For `CC(NC(=O)c1ccccc1NC(=O)c1cc2ccccc2[nH]1)C(=O)O` (racemic), in experiment [1], the pIC50 is 5.49. Also, the Activity in experiment [5] was less than 20%.

In experiment [1], `CC(Cc1ccccc1)NC(=O)c1ccccc1NC(=O)c1cc2ccccc2[nH]1` (racemic) had a pIC50 of 5.50. Besides, the Activity in experiment [5] was less than 20%.

Take `O=C(O)CC(Cc1ccccc1)NC(=O)c1ccccc1NC(=O)c1cc2ccccc2[nH]1` (racemic): the Activity in experiment [7] came to 25%. The negative-log IC50 (pIC50) in experiment [2] is 4.77.

`O=C(Nc1ccccc1C(=O)NC(Cc1c[nH]c2ccccc12)C(=O)O)c1cc2ccccc2[nH]1` (racemic) showed a pIC50 in experiment [1] of 6.35.

In the case of `O=C(Nc1ccccc1C(=O)NC(Cc1ccc(O)cc1)C(=O)O)c1cc2ccccc2[nH]1` (racemic), in experiment [1], the pIC50 is 5.69.

Turning to `NC(=O)C(Cc1ccccc1)NC(=O)c1ccccc1NC(=O)c1cc2ccccc2[nH]1` (racemic), in experiment [1], the negative logarithm of the IC50 (pIC50) was 5.07. Moreover, the Activity in experiment [5] is less than 20%.

In turn, `O=C(Nc1ccccc1C(=O)NC(Cc1ccc(OCc2ccccc2)cc1)C(=O)O)c1cc2ccccc2[nH]1` (racemic) showed a negative logarithm of the IC50 (pIC50) in experiment [1] of 5.94. Also, the Activity in experiment [5] was less than 20%.

For the compound `CC(C)C(NC(=O)c1ccccc1NC(=O)c1cc2ccccc2[nH]1)C(=O)O` (racemic), in experiment [1], the pIC50 is 6.54.

With `CC(C)CC(NC(=O)c1ccccc1NC(=O)c1cc2ccccc2[nH]1)C(=O)O` (racemic), in experiment [1], the negative logarithm of the IC50 (pIC50) is 7.08. In addition, the inhibition in experiment [4] was 100%.

Regarding `CSCCC(NC(=O)c1ccccc1NC(=O)c1cc2ccccc2n1C)C(=O)O` (racemic), in experiment [1], the pIC50 was 7.04. This compound also had an Activity in experiment [5] of less than 20%.

For the compound `CCOC(=O)C(Cc1ccccc1)NC(=O)c1ccccc1NC(=O)c1cc2ccccc2[nH]1` (racemic), the Activity in experiment [6] was 20%; in experiment [3], less than 20%.

In experiment [6], `O=C(Nc1ccccc1C(=O)NC(CO)Cc1ccccc1)c1cc2ccccc2[nH]1` (racemic) came in with an Activity of 32%.

With `O=C(O)CC(NC(=O)c1ccccc1NC(=O)c1cc2ccccc2[nH]1)C(=O)O` (racemic), the Activity in experiment [7] and in experiment [8] was less than 20% each time.

Regarding `O=C(O)CCC(NC(=O)c1ccccc1NC(=O)c1cc2ccccc2[nH]1)C(=O)O` (racemic), the Activity in experiment [7] and in experiment [5] was less than 20% each time.
